# Data reported in ChEMBL document CHEMBL5346963, “Innovative Strategy toward Mutant CFTR Rescue in Cystic Fibrosis: Design and Synthesis of Thiadiazole Inhibitors of the E3 Ligase RNF5” (J Med Chem, 2023).
# Calls of active or inactive are those of the source. Unless noted, the rule behind the calls is not given here.
# Experiments:
# [1] = system: CFBE41o-; test: Antiproliferative activity against human CFBE41o- cells harbouring CFTR F508del mutant/HS-YFP at 5 uM incubated for 48 hrs; assay type: toxicity, cell-based
# Method in brief: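 Cells plated at 5000/well and treated after 6 h with compound (5 μM) or DMSO. Cell-covered area was followed by the YFP signal over 48 h on a high-content imager. Means ± SEM, n = 6. Three independent experiments; ANOVA with Dunnett test.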
# [2] = Aggregation property of the compound in PBS buffer at pH 7.5 by 1D 1H-NMR analysis; assay type: physicochemical
# Method in brief: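 Solubility by 1H 1D NMR and aggregation by WaterLOGSY at 298 K in PBS pH 7.5 with 1 μM ZnCl2, 1 mM DTT, 10% D2O, 1% DMSO-d6. Theoretical concentrations 20, 50 and 100 μM, with 200 μM 4-trifluoromethyl benzoic acid as internal reference. WaterLOGSY: mixing time 1.7 s, relaxation delay 2 s, 256 scans.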
# [3] = system: CFBE41o-; test: Induction of apoptosis in human CFBE41o- cells assessed as increase in apoptosis at 100 uM incubated for 24 hrs by Hoechst 33342 and propidium iodide staining based analysis; assay type: toxicity, cell-based
# Method in brief: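 Cells were plated at 10,000/well and treated after 6 h with compound (5, 20, 100 μM), VX-809 (1 μM), MG132 (50 μM) or DMSO for 24 h. Hoechst 33342 counted total nuclei and propidium iodide counted apoptotic nuclei, by high-content imaging. Means ± SEM; ANOVA with Dunnett test.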
# [4] = target: T1, Cystic fibrosis transmembrane conductance regulator (Homo sapiens, UniProt P13569, F508DEL); test: Corrector activity at CFTR F508del mutant in human CFBE41o- cells coexpressing HS-YFP incubated for 25 mins by microplate reader based analysis; assay type: cell-based
# Method in brief: (§1)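 CFBE41o– cells stably expressing F508del-CFTR and HS-YFP were treated 24 h after seeding; DMSO and VX-809 (1 μM) served as controls. Cells were stimulated 25 min with forskolin (20 μM) plus VX-770 (1 μM). YFP was read for 2 s before and 12 s after iodide injection. Initial slope came from an exponential fit of the final 11 s. Three independent experiments.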
# [5] = target: E3 ubiquitin-protein ligase RNF5 (Homo sapiens) (UniProt Q99942); test: Binding affinity to recombinant human RNF5 (1 to 117 residues) expressed in Escherichia coli BL21(DE3) at 50 uM by Microscale thermophoresis analysis
# Method in brief: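 Human RNF5 aa 1–117 was expressed GST-tagged in E. coli BL21(DE3) with 0.2 mM IPTG for 5 h at 37 °C. It was purified on glutathione resin, TEV-cleaved, and RED-NHS labelled (5 nM). Binding check was run in PBS with 0.05% Tween-20, 0.1% PEG-8000 and 1 μM ZnCl2, ± 1 mM DTT, at ≤5% DMSO. Medium MST power, 20% excitation.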
# [6] = system: CFBE41o-; test: Induction of autophagy in human CFBE41o- cells harbouring CFTR F508del mutant assessed as increase in number of autophagic vacuoles at 2 uM incubated for 3 hrs by confocal microscopy based analysis; assay type: functional, cell-based
# Method in brief: (§2)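 CFBE41o– F508del/HS-YFP cells (50,000/well) were treated 24 h with compound (5 μM), VX-809 (1 μM) or DMSO. SAR405 (2 μM) and torin1 (20 nM) were added near the end of incubation. Cells were then loaded with 50 μM MDC in PBS for 10 min at 37 °C, washed, and imaged. MDC spot number was normalized to control. n = 3; ANOVA with Dunnett test.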
# [7] = system: Cystic fibrosis transmembrane conductance regulator (Homo sapiens), P13569 [F508del]; test: Corrector activity at CFTR F508del mutant in human CFBE41o- cells assessed as increase in CFTR mutant activity at 5 uM in presence of VX-809 incubated for 24 hrs; assay type: cell-based; method in brief: as §1
# [8] = target: T1, Cystic fibrosis transmembrane conductance regulator; test: Corrector activity at CFTR F508del mutant in human CFBE41o- cells incubated for 25 mins by microplate reader based analysis; assay type: cell-based; method in brief: as §1
# [9] = system: Cystic fibrosis transmembrane conductance regulator (Homo sapiens), P13569 [F508del]; test: Corrector activity at CFTR F508del mutant in human CFBE41o- cells assessed as increase in CFTR mutant activity at 5 uM in presence of VX-445 incubated for 24 hrs; assay type: cell-based; method in brief: as §1
# [10] = system: CFBE41o-; test: Induction of autophagy in human CFBE41o- cells harbouring CFTR F508del mutant assessed as increase in number of autophagic vacuoles at 5 uM incubated for 24 hrs by confocal microscopy based analysis; assay type: functional, cell-based; method in brief: as §2
# [11] = system: Cystic fibrosis transmembrane conductance regulator (Homo sapiens), P13569 [F508del]; test: Corrector activity at CFTR F508del mutant in human CFBE41o- cells assessed as rescue of CFTR mutant at 10 uM incubated for 24 hrs in presence of VX-445 by Western blot analysis; assay type: cell-based
# [12] = system: Cystic fibrosis transmembrane conductance regulator (Homo sapiens), P13569 [F508del]; test: Corrector activity at CFTR F508del mutant in human CFBE41o- cells assessed as decrease in accumulation of ubiquitylated CFTR at 10 uM incubated for 24 hrs in presence of VX-445 by Western blot analysis; assay type: cell-based
# Method in brief: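 Confluent CFBE41o– F508del cells were treated 24 h, with MG-132 (10 μM) or DMSO in the last 4 h. Lysate (600 μg protein) was immunoprecipitated with rabbit anti-CFTR (2 μg, 1 h RT) and protein A/G beads, then eluted reducing. Samples ran on 4–15% gradient SDS-PAGE and were western blotted. Bands were read by chemiluminescence, with densitometry of ubiquitylated CFTR.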
# Cystic fibrosis transmembrane conductance regulator (Homo sapiens), P13569 [F508del], sequence (P13569 as listed by the source): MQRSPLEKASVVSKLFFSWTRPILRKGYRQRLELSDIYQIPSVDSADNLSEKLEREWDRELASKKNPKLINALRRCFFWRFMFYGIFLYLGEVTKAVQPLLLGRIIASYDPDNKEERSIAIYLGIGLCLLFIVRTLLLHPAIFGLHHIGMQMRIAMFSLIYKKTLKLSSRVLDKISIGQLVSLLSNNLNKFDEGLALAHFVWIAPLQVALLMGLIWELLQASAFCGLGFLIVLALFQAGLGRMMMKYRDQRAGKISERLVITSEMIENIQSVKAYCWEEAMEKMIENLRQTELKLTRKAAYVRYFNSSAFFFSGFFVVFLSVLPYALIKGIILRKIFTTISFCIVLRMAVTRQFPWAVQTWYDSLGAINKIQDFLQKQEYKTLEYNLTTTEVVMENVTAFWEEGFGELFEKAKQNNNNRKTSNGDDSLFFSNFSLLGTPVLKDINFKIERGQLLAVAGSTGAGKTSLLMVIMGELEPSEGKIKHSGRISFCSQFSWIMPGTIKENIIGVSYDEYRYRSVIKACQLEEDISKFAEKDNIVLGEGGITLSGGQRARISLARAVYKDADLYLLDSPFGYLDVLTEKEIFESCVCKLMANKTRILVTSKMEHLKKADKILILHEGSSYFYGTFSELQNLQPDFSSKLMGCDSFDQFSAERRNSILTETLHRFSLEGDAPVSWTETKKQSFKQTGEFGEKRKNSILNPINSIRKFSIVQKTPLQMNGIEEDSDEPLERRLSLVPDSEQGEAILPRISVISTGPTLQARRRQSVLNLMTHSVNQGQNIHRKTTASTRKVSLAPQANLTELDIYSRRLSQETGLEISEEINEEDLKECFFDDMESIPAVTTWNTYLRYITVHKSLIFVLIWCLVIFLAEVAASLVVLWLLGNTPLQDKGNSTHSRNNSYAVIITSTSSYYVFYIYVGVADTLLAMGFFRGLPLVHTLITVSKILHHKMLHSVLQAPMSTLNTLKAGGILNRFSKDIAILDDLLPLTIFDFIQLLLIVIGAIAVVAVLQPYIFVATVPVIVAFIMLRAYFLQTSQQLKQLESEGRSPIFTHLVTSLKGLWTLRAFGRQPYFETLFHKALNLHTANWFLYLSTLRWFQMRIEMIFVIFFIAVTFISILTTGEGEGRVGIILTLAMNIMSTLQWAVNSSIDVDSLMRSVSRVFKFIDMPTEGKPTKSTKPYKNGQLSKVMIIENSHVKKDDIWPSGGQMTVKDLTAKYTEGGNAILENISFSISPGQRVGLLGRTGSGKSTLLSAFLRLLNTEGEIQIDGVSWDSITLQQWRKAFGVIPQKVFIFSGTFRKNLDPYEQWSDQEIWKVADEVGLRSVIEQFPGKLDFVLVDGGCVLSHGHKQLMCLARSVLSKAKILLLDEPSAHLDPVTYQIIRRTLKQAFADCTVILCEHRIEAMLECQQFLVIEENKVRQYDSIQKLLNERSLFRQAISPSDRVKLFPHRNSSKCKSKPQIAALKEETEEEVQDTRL
# T1 sequence (P13569 as listed by the source): as above
# E3 ubiquitin-protein ligase RNF5 (Homo sapiens), sequence (Q99942 whole entry, the tested form may be a part): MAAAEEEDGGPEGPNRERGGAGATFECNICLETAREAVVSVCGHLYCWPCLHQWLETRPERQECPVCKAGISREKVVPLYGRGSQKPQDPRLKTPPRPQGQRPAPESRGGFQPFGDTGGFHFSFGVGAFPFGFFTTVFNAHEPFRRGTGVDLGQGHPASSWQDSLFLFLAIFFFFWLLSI
smiles,measurement,setting,value
Cc1ns/c(=N\C(=N\c2ccccc2)c2ccccc2)n1Cc1cccc(O)c1,Activity,[1],Non-Toxic
same,Activity,[2],Not Active
same,Activity,[3],Toxic
same,EC50,[4],1600 nM
Cc1ns/c(=N\C(=N\c2ccccc2)c2ccccc2)n1Cc1ccc(C(=O)O)cc1,Activity,[2],Not Active
same,Activity,[5],Active
C[C@@H]1COCCN1c1cc(=O)n2c(n1)N(Cc1cncc(Cl)c1)[C@H](C(F)(F)F)CC2,Activity,[6],inactive
Cc1ns/c(=N\C(=N\c2ccccc2)c2ccccc2)n1Cc1ccc(Cl)cc1,Activity,[1],Non-Toxic
Cc1ns/c(=N\C(=N\c2ccccc2)c2ccccc2)n1Cc1ccccc1,Activity,[7],Active
same,EC50,[8],2600 nM
same,Activity,[1],Non-Toxic
same,Activity,[9],Active
same,Activity,[2],Not Active
same,Activity,[10],Active
Cc1ns/c(=N\C(=N\c2ccccc2)c2ccccc2)n1Cc1ccccc1Cl,Activity,[1],Non-Toxic
same,Activity,[3],Toxic
CCOc1cccc(Cn2c(C)ns/c2=N\C(=N\c2ccccc2)c2ccccc2)c1,Activity,[1],Non-Toxic
Cc1ns/c(=N\C(=N\c2ccccc2)c2ccccc2)n1Cc1cccc(F)c1,Activity,[1],Non-Toxic
Cc1ns/c(=N\C(=N\c2ccccc2)c2ccccc2)n1Cc1ccccc1N,Activity,[1],Non-Toxic
same,Activity,[2],Not Active
same,Activity,[3],Toxic
CC(C)(CO)c1cc2cc(NC(=O)C3(c4ccc5c(c4)OC(F)(F)O5)CC3)c(F)cc2n1C[C@@H](O)CO,Activity,[11],Active
same,Activity,[12],Active
Cc1ns/c(=N\C(=N\c2ccccc2)c2ccccc2)n1Cc1cccc(Cl)c1,Activity,[1],Non-Toxic
Cc1ccccc1Cn1c(C)ns/c1=N\C(=N\c1ccccc1)c1ccccc1,Activity,[1],Non-Toxic
COc1ccccc1Cn1c(C)ns/c1=N\C(=N\c1ccccc1)c1ccccc1,Activity,[1],Non-Toxic
same,Activity,[3],Toxic
CNc1cccc(Cn2c(C)ns/c2=N\C(=N\c2ccccc2)c2ccccc2)c1,Activity,[1],Non-Toxic
same,Activity,[10],Active
